# Bioassay records (PubChem)
# Hits are enriched below; roughly 3% of the tested compounds scored in any of these assays.
# Wnt bcat act: Wnt/beta-catenin pathway activation; activation, % at 9.35 µM; actives 1.2% (n = 300,000); Wnt/beta-catenin reporter cell assay, activator, plate reader; in the data active = activation above about 30%, passing the limit was not always enough; inconclusive = no clear call, values can overlap the other calls
# NSD2 inh: blocks human histone methyltransferase NSD2. actives 0.54% (n = 310,000). NSD2 peptide methylation, AlphaScreen, 120 min. AID 743445. inhibition, % at 12.5 µM. O96028; in the data active = inhibition above about 50%
# CASP6 VEID inh: inhibitors of human caspase-6; purified caspase-6, Z-VEID-R110 cleavage fluorescence; inhibition, % at 12.5 µM; actives 0.53% (n = 350,000);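 active = mean inhibition across replicates at least about 35%, with every replicate also reaching that limit, limit read from the data; inconclusive = only one of the two criteria met; inactive = neither criterion met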
# esBAF inh: blocks esBAF chromatin remodeling in mouse ES cells. Bmi1-luciferase knock-in reporter, 24 h; 100% = twice the neutral-well signal. reporter increase, % at 12.5 µM. actives 2% (n = 350,000); in the data active = activation above about 40%; inconclusive = no clear call, values can overlap the other calls;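 note: a rise in the Bmi1 reporter signal indicates esBAF inhibition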
# Xi reactivation: X-chromosome reactivation activator | XiGFP mouse fibroblasts, % GFP-positive cells imaging, 3 d; cells co-treated with 5-aza-dC sensitizer; scaled so ellipticine positive control = 100% | activation, % at 7.58 µM | actives 0.055% (n = 360,000) | AID 743238;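 active = mean normalized replicate activation at least 10% and every replicate at or above 10%; inconclusive = only one of the two criteria met; inactive = mean below 10% and not all replicates reach 10%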
#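 System: SV40-immortalized XiGFP fibroblast cells, line 68-5-11 / Incubation: 3-day compound exposure, then 15 min fixation at room temperature / Compound: single concentration per compound, delivered by pin transfer / Buffer or medium: DMEM plus 5-aza-dC sensitizer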
# MITF TRPM1 HTS: activators of MITF-driven TRPM1 promoter activity in SK-MEL-5 cells; activation, % at 12.5 µM; AID 588334; SK-MEL-5 TRPM1-promoter luciferase, 24 h; % of positive control, neutral wells = 0; actives 0.75% (n = 300,000);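 active = mean activation of at least 80% with every replicate also reaching 80%; inconclusive = mean reaches 80% but some replicate falls short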
# Ring1 derepress: esBAF inhibition confirmed by Ring1 de-repression. shares compounds with esBAF inh. mouse ESC E14, Ring1 mRNA RT-qPCR fold change. fold change at 33 µM. 550 tested, under 10 active. AID 743176;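 active = Ring1 gene expression raised more than 2-fold over untreated cells in both replicates at either tested dose; inconclusive = only one replicate above 2-fold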;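 note: Ring1 transcript normalised to actin housekeeping signal by TaqMan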
# Fgf4 repress: esBAF inhibition confirmed by Fgf4 repression | AID 743177 | shares compounds with esBAF inh | Fgf4 expression fold change at 33 µM | mouse ESC E14, Fgf4 mRNA qPCR fold change; active compounds read low | actives 4% (n = 550);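 active = Fgf4 expression under 0.8 fold of control in both repeat measurements at one or both tested doses; inconclusive = under 0.8 fold in just a single repeat measurement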;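 note: Fgf4 transcript normalised to actin in duplex TaqMan qPCR; cells exposed to compound for 24 h before lysis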
# Bmi1 derepress: esBAF inhibition confirmed by Bmi1 de-repression. shares compounds with esBAF inh. mouse ESE14 ES cells, Bmi1 mRNA qPCR fold; active compounds read high. fold change at 33 µM. 550 tested, under 10 active. AID 743180;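 active = Bmi1 expression fold change above 6 at either tested concentration, seen in replicate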;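 note: higher fold means more Bmi1 de-repression and stronger esBAF inhibition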
# A549 cytotox: A549 cell cytotoxicity | 550 tested, under 10 active | cell viability change % (negative = cytotoxic), % at 25 µM, hits read low | plate reader | shares compounds with esBAF inh | AID 743188; call rule not given here
# HepG2 cytotox SP: HepG2 cell cytotoxicity at single point | actives 4% (n = 550) | plate reader; active compounds read low | AID 743189 | shares compounds with esBAF inh | activity change, negative = inhibition, % at 25 µM; in the data active = activity change below about -50%
# HEK293 tox SP: kills or reduces viability of HEK293 cells. shares compounds with esBAF inh. AID 743190. HEK293 cytotoxicity, plate reader. actives 3% (n = 550). activity change, negative = inhibition, % at 25 µM, hits read low; in the data active = activity change below about -38%, passing the limit was not always enough
# Numbers stand for hits; i = inactive; ? = inconclusive; nt = no result given.
SMILES,Wnt bcat act,NSD2 inh,CASP6 VEID inh,esBAF inh,Xi reactivation,MITF TRPM1 HTS,Ring1 derepress,Fgf4 repress,Bmi1 derepress,A549 cytotox,HepG2 cytotox SP,HEK293 tox SP
Cc1ccc(Cl)c2c(N=Nc3ccccc3)c(O)[nH]c12,i,i,i,57.6,26.7,i,i,i,i,i,i,i
COc1ccc2c3c(n(C)c2c1)[C@@H](CO)NCC31CCN(C(=O)CC2CC2)CC1,nt,nt,nt,nt,i,nt,nt,nt,nt,nt,nt,nt
Cc1ccc(C(=O)CN2C(=O)NC3(CCCCCC3)C2=O)c(C)c1,i,i,i,79.8,i,114.6,i,i,i,i,i,i
O=C(CNC(=O)c1ccccc1F)Nc1ccc2c(c1)OCO2,i,i,i,62.1,i,i,i,i,i,i,i,i
COc1ccc(C[C@@H]2CCn3cc(nn3)COCCNC2=O)cc1,nt,nt,nt,nt,i,nt,nt,nt,nt,nt,nt,nt
C[C@@H]1CN([C@@H](C)CO)C(=O)c2cc(C#Cc3ccc(F)cc3)cnc2O[C@H]1CN(C)Cc1ccccn1,nt,nt,i,i,i,nt,nt,nt,nt,nt,nt,nt
CC(C)CN1C(=O)c2ccc(C(=O)Nc3nccs3)cc2C1=O,nt,i,nt,62.8,nt,i,i,i,i,i,i,i
N#Cc1cccc(-c2ccc3c(c2)[C@H]2[C@H](CCN2S(=O)(=O)c2ccccc2F)[C@@H](CO)N3)c1,nt,nt,i,i,i,nt,nt,nt,nt,nt,nt,nt
COc1ccc(OCc2cc(C(=O)NC(C)Cc3cnccn3)no2)c(Cl)c1 (configuration not stated),i,i,i,61.0,i,i,i,i,i,i,i,i
c1ccc(Cn2cnc3ccccc32)cc1,nt,i,nt,105.8,nt,i,i,i,i,i,i,i
COc1ccc(NC(=O)Nc2ccc3c(c2)C(=O)N([C@@H](C)CO)C[C@@H](C)[C@@H](CN(C)C(=O)Nc2cccc4ccccc24)OCCCC[C@H](C)O3)cc1,nt,nt,i,i,i,nt,nt,nt,nt,nt,nt,nt
CCc1nnc(NC(=O)c2ccc3c(=O)n4c(nc3c2)CCC4)s1,i,i,i,58.7,i,nt,i,i,i,i,i,i
O=C(N1CCOCC1)N1CCN(c2nc(-c3ccccc3)cs2)CC1,nt,i,nt,i,nt,i,nt,nt,nt,nt,nt,nt
CCc1sc(C(=O)Nc2ccc3nc(C)sc3c2)cc1C,i,i,i,80.0,i,90.3,i,0.61,i,i,i,i
C=CCNc1oc(-c2ccc(OC)cc2)nc1C#N,nt,i,nt,78.7,nt,i,i,i,i,i,i,i
COc1ccc(Cl)cc1NC(=O)c1cc(-c2cc(C)ccc2O)n[nH]1,i,i,i,i,i,i,nt,nt,nt,nt,nt,nt
CC(C)NC(=O)N(C)C[C@H]1Oc2ccc(NS(=O)(=O)c3cccs3)cc2C(=O)N([C@@H](C)CO)C[C@@H]1C,nt,nt,nt,i,i,nt,nt,nt,nt,nt,nt,nt
N#CC(c1ccccc1O)N1N=C(c2ccccc2)CC1c1ccccc1 (configuration not stated),i,nt,i,58.0,i,i,i,i,i,i,i,i
C[C@@H]1CCCCO[C@@H](CN(C)C(=O)Cc2ccccc2)[C@H](C)CN([C@@H](C)CO)C(=O)c2cc(NC(=O)Nc3ccccc3)ccc2O1,nt,nt,i,i,i,nt,nt,nt,nt,nt,nt,nt
COC(=O)c1sccc1NC(=O)c1ccc(OC)cc1,i,nt,nt,75.8,nt,nt,i,i,i,i,i,i
COc1c(C(=O)NNC(=O)c2ccccc2)csc1Br,38.9,i,i,55.6,i,i,i,i,i,i,i,i
CC1(C)NC(=O)N(CCOCCOc2ccc3ccccc3c2Br)C1=O,i,i,nt,?,nt,i,nt,nt,nt,nt,nt,nt
CC(=O)c1ccc(NC(=O)C2CC(=O)N(Cc3ccccc3)C2)cc1 (configuration not stated),nt,i,nt,56.2,nt,i,i,i,i,i,i,i
Cc1cccc(-n2nnc(C(=O)Nc3ccc(F)cc3)c2N)c1,nt,i,nt,62.3,nt,nt,i,i,i,i,i,i
O=C(C[C@H]1CC[C@@H]2[C@H](COC[C@H](O)CN2C(=O)c2ccccc2)O1)N1CCc2ccccc2C1,nt,nt,i,i,i,nt,nt,nt,nt,nt,nt,nt
SMILES,Wnt bcat act,NSD2 inh,CASP6 VEID inh,esBAF inh,Xi reactivation,MITF TRPM1 HTS,Ring1 derepress,Fgf4 repress,Bmi1 derepress,A549 cytotox,HepG2 cytotox SP,HEK293 tox SP
NC(=O)c1sc2nc(-c3cccs3)ccc2c1N,i,i,i,58.8,i,i,i,i,i,i,i,i
COc1cccc(-c2cn(CC[C@H]3CC[C@@H](NC(=O)CC4CC4)[C@@H](CO)O3)nn2)c1,nt,nt,i,i,i,nt,nt,nt,nt,nt,nt,nt
CCn1c(SCc2ccccc2Cl)nc2ccccc21,i,i,nt,56.9,nt,i,i,i,i,i,i,i
COC(=O)c1ccc(NC(=O)c2ccc3nccnc3c2)cc1,i,i,i,i,i,i,nt,nt,nt,nt,nt,nt
O=S(=O)(c1ccc2ccccc2c1)N1CCN(S(=O)(=O)c2c(F)cccc2F)CC1,i,i,i,80.2,i,i,i,?,i,i,i,i
Cc1ccc(NC(=O)Nc2cccc(C)n2)c(C)c1,38.9,i,i,56.3,i,i,i,i,i,i,i,i
N#Cc1c(/N=C/c2cccs2)sc2c1CCC2,i,nt,nt,104.9,nt,nt,i,?,i,i,i,i
C[C@H](CO)N1C[C@H](C)[C@@H](CN(C)C(=O)NC2CCCCC2)Oc2ccc(NS(=O)(=O)c3ccc(F)cc3)cc2CC1=O,nt,nt,i,i,i,nt,nt,nt,nt,nt,nt,nt
O=C(Nc1ccc(F)cc1)Nc1ccc2c(c1)[C@H]1C[C@H](CC(=O)N3CCCCC3)O[C@H](CO)[C@H]1O2,nt,nt,nt,i,i,nt,nt,nt,nt,nt,nt,nt
Oc1ccc(/C=N/NC(=S)Nc2cccnc2)c(O)c1,i,i,nt,nt,i,i,nt,nt,nt,nt,nt,nt
Cc1ccc(S(=O)(=O)N[C@@H]2CC[C@@H](CC(=O)NC3CCCCC3)O[C@H]2CO)cc1,nt,nt,i,i,i,nt,nt,nt,nt,nt,nt,nt
O=C(Nc1ccc(N2CCOCC2)c(Cl)c1)c1cccnc1Cl,i,i,nt,i,nt,i,nt,nt,nt,nt,nt,nt
Cc1ccc(S(=O)(=O)Nc2ccc3c(c2)C(=O)N([C@H](C)CO)C[C@@H](C)[C@H](CN(C)C(=O)c2ccccc2)OCCCC[C@@H](C)O3)cc1,nt,nt,i,i,i,nt,nt,nt,nt,nt,nt,nt
CC(C)CN1C(=O)c2ccc(NC(=O)c3cccs3)cc2C1=O,nt,i,nt,63.4,nt,?,i,i,i,i,i,i
CCOC(=O)C1=C(CSc2nc(-c3ccccc3)ccc2C#N)OC(N)=C(C#N)C1c1cccnc1 (configuration not stated),nt,i,nt,72.6,nt,i,i,?,i,i,i,i
COc1ccccc1C(=O)NCC(=O)Nc1ccc2c(c1)CCC2,i,i,i,72.8,i,?,i,i,i,i,i,i
